Measurements as given in ChEMBL document CHEMBL1126849, “Synthesis of A-ring fluorinated derivatives of (17 alpha,20E/Z)-[125I]iodovinylestradiols: effect on receptor binding and receptor-mediated target tissue uptake” (J Med Chem, 1993).

Legend:
Type in all cases: protein assay
[1] = target: T1, Estrogen receptor (Mus musculus) (UniProt O08537+P19785); assay: Relative binding affinity (RBA) against murine cytoplasmic estrogen receptor incubated at 0-4 degree Celsius for 18 hours
Procedure, shortened: (§1)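 Competitive binding on murine uterine cytoplasmic extract with 20 nM [3H]estradiol and competitor steroids at 2 nM–20 μM, incubated 18 h at 0–4 °C. RBA = 100 × ratio of […] concentration giving 50% competition for specific binding. Mean of three experiments with SD.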

[2] = target: T1, Estrogen receptor (Mus musculus); assay: Relative binding affinity (RBA) for murine cytoplasmic estrogen receptor at 4C for 2 hr
Procedure, shortened: (§2)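 Murine uterine cytoplasmic extract incubated 2 h at 4 °C or at 25 °C with 20 nM [3H]estradiol and competitors at 2 nM–20 μM. RBA is taken as 100 × the ratio of competitor to unlabeled estradiol concentration needed for 50% competition of specific [3H]estradiol binding.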

[3] = target: T1, Estrogen receptor (Mus musculus); assay: Relative binding affinity (RBA) for murine cytoplasmic estrogen receptor at 4C for 18 hr; procedure, shortened: as §1
[4] = target: T1, Estrogen receptor (Mus musculus); assay: Relative binding affinity (RBA) for murine cytoplasmic estrogen receptor at 25 degree C for 2 hr; procedure, shortened: as §2

T1 sequence (O08537 whole entry, looked up): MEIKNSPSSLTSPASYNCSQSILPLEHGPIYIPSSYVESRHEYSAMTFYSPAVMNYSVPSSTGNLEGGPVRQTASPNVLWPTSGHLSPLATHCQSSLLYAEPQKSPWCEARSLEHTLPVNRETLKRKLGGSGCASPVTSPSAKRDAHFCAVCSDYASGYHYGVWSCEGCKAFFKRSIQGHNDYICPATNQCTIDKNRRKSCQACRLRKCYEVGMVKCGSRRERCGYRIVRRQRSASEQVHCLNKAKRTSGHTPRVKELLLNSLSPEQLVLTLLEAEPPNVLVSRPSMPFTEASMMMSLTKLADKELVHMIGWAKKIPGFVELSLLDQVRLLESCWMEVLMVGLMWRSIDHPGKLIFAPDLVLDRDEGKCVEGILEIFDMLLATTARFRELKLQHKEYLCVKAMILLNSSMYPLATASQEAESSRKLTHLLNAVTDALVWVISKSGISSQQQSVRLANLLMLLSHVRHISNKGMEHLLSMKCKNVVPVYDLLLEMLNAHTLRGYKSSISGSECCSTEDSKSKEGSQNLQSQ
T1 sequence (P19785 whole entry, looked up): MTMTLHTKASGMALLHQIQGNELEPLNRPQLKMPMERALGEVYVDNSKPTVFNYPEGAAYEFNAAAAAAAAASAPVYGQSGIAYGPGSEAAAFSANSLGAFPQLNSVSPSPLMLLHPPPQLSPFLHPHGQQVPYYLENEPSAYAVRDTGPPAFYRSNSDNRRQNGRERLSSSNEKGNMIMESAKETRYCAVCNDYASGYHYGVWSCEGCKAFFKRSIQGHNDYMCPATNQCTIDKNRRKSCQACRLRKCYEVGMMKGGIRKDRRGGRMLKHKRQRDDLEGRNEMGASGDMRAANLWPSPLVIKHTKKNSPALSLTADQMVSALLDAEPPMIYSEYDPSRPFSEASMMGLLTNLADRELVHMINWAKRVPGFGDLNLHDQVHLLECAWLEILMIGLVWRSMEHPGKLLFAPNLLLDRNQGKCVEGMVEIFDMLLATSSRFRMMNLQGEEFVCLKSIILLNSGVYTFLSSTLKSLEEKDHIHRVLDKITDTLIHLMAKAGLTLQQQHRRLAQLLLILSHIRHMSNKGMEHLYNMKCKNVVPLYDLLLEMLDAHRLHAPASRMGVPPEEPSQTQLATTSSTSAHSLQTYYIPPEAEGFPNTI

C=C[C@]1(O)CC[C@H]2[C@@H]3CCc4c(ccc(O)c4F)[C@H]3CC[C@@]21C
RBA [1]: 119

C=C[C@]1(O)CC[C@H]2[C@@H]3[C@H](C)Cc4cc(O)ccc4[C@H]3CC[C@@]21C
RBA [1]: 73.1

C=C[C@]1(O)CC[C@H]2[C@@H]3[C@H](C)Cc4c(ccc(O)c4F)[C@H]3CC[C@@]21C
RBA [1]: 62.4

C[C@@H]1Cc2cc(O)ccc2[C@H]2CC[C@@]3(C)[C@@H](CC[C@@]3(O)/C=C\I)[C@H]12
RBA [1]: 44.9

CO[C@H]1C[C@@]2(C)[C@@H](CC[C@@]2(O)/C=C/I)[C@@H]2CCc3cc(O)ccc3[C@H]21
RBA [1]: 27.7

C=C[C@]1(O)CC[C@H]2[C@@H]3CCc4cc(O)c(F)cc4[C@H]3CC[C@@]21C
RBA [1]: 64.3

C=C[C@]1(O)CC[C@H]2[C@@H]3CCc4c(ccc(O)c4F)[C@H]3[C@@H](OC)C[C@@]21C
RBA [1]: 16.7

C[C@]12CC[C@@H]3c4ccc(O)cc4CC[C@H]3[C@@H]1CC[C@@]2(O)/C=C/I
RBA [1]: 39.7

C[C@]12CC[C@@H]3c4ccc(O)cc4CC[C@H]3[C@@H]1CC[C@@]2(O)/C=C\I
RBA [1]: 46.7

C=C[C@]1(O)CC[C@H]2[C@@H]3CCc4cc(O)c(F)cc4[C@H]3[C@@H](OC)C[C@@]21C
RBA [1]: 15.9

C[C@@H]1Cc2cc(O)ccc2[C@H]2CC[C@@]3(C)[C@@H](CC[C@@]3(O)/C=C/I)[C@H]12
RBA [1]: 43.2

C=C[C@]1(O)CC[C@H]2[C@@H]3[C@H](C)Cc4cc(O)c(F)cc4[C@H]3CC[C@@]21C
RBA [1]: 33.3

C#C[C@]1(O)CC[C@H]2[C@@H]3CCc4c(ccc(O)c4F)[C@H]3CC[C@@]21C
RBA [2]: 80
RBA [3]: 119
RBA [4]: 166

C=C[C@]1(O)CC[C@H]2[C@@H]3CCc4cc(O)ccc4[C@H]3[C@@H](OC)C[C@@]21C
RBA [1]: 15.3

CO[C@H]1C[C@@]2(C)[C@@H](CC[C@@]2(O)/C=C\I)[C@@H]2CCc3cc(O)ccc3[C@H]21
RBA [1]: 32
